# Measurements reported in ChEMBL document CHEMBL4680142, “Thiazolidine-2,4-dione-based irreversible allosteric IKK-β kinase inhibitors: Optimization into in vivo active anti-inflammatory agents” (Eur J Med Chem, 2020).
# The source made the active and inactive calls. The rule behind the calls is not given here.
# How the values were obtained:
# RAW264.7 [1] = experiment: Antiinflammatory activity against mouse RAW264.7 cells assessed as reduction in LPS-induced PGE2 level incubated for 1 hr followed by LPS stimulation and measured after 24 hrs by ELISA; format: functional, cell-based
# Summary of the method: (§1)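 RAW 264.7 cells (DMEM, 10% FBS, 37 °C, 5% CO2) plated at 2×10^5 cells/mL and left overnight. Compounds (0.1, 1, 10 µM) or NS-398 given for 1 h, then LPS 10 ng/mL for 24 h. Culture medium assayed by ELISA: competitive colorimetric for PGE2/TNF-α, mouse DuoSet for TNF-α/IL-6. IC50 is the concentration lowering the mediator to 50%.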
# [2] = target: T1, Inhibitor of nuclear factor kappa-B kinase subunit beta (Homo sapiens) (UniProt O14920); experiment: Allosteric inhibition of IKKbeta (unknown origin) at 0.001 to 30 uM using 5FAM-GRHDSGLDSMK-NH2 as substrate incubated for 10 mins followed by substrate addition and measured after 40 mins by TR-FRET assay relative to control; conditions: filed as negative allosteric modulator, dose 0.001-30 µM, time 50.0 min
# T1 sequence (whole entry): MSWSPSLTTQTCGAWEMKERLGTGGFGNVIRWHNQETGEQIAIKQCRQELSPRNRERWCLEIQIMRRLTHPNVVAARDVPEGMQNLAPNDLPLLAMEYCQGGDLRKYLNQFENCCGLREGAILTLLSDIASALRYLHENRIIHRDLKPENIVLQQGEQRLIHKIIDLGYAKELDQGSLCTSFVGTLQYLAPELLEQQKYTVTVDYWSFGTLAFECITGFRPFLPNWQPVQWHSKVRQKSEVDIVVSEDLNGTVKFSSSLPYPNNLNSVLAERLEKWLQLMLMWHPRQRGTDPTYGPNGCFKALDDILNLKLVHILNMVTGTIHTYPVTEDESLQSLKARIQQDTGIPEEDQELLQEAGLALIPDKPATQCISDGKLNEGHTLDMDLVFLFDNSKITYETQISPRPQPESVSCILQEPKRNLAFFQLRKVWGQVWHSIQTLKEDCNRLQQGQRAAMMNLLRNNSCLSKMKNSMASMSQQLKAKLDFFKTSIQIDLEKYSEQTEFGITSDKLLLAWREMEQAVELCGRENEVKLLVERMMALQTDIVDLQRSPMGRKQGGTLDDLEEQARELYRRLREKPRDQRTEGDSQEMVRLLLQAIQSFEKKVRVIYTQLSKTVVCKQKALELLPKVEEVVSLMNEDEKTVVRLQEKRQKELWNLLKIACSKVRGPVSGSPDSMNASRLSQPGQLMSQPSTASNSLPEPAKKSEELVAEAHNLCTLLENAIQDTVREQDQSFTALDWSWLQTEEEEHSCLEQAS
# Summary of the method: (§2)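 IKK2 (0.5 µg/mL) in 10 mM Tris-HCl pH 7.2, 10 mM MgCl2, 0.05% NaN3, 1 mM DTT, 0.01% Tween-20, room temperature. Compound (30 to 0.001 µM, ten roughly three-fold dilutions) preincubated 10 min with enzyme. Reaction started with 1 µM 5FAM-IκBα peptide and 3 µM ATP, run 0, 20, 40 or 60 min. IMAP binding reagent/terbium donor detection, TR-FRET read at 495/520 nm. Kobs fitted against concentration by nonlinear regression.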
# RAW264.7 [3] = experiment: Cytotoxicity against mouse RAW264.7 cells assessed as reduction in cell viability at 6 uM incubated for 24 hrs by MTT assay; format: cell-based; conditions: raw264.7, 24 h
# Summary of the method: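 MTT viability in RAW 264.7 cells seeded at 1×10^5 cells/mL and incubated overnight. Compounds added with or without LPS (1 µg/mL) for 24 h. MTT for 4 h at 37 °C, formazan dissolved in DMSO, absorbance read at 540 nm. IC80 is the concentration reducing viability to 80% with LPS.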
# [4] = target: T1, Inhibitor of nuclear factor kappa-B kinase subunit beta (Homo sapiens); experiment: Allosteric inhibition of IKKbeta (unknown origin) at 0.001 to 30 uM using 5FAM-GRHDSGLDSMK-NH2 as substrate incubated for 10 mins followed by substrate addition and measured after 60 mins by TR-FRET assay relative to control; conditions: filed as negative allosteric modulator, dose 0.001-30 µM, time 70.0 min; summary of the method: as §2
# [5] = Metabolic stability in human liver microsomes assessed as half life at 1 uM measured upto 1 hrs by LC-MS/MS analysis; format: ADME, Microsome
# Summary of the method: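 Pooled human liver microsomes (0.5 mg/mL protein) with 1 µM compound at 37 °C. Reaction stopped at 0, 5, 15, 30 and 60 min and analysed by LC-MS/MS. Amount remaining expressed as % of initial concentration. Mibefradil run as reference.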
# RAW264.7 [6] = experiment: Antiinflammatory activity against mouse RAW264.7 cells assessed as reduction in LPS-induced TNF-alpha level at 0.1 to 1 uM incubated for 1 hr followed by LPS stimulation and measured after 24 hrs by ELISA; format: functional, cell-based; conditions: dose 0.1-1 µM, time 25.0 hrs; summary of the method: as §1
# [7] = target: T2, Inhibitor of nuclear factor kappa-B kinase subunit beta (Homo sapiens, UniProt O14920); experiment: Allosteric inhibition of IKKbeta (unknown origin) using 5FAM-GRHDSGLDSMK-NH2 as substrate incubated for 10 mins followed by substrate addition and measured immediately by TR-FRET assay
# T2 sequence (O14920 whole entry): T1 sequence (whole entry)
# Summary of the method: (§3)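 Kinetic IMAP TR-FRET run with 0.5 µg/mL IKK2 in 10 mM Tris-HCl pH 7.2, 10 mM MgCl2, 0.05% NaN3, 1 mM DTT, 0.01% Tween-20. Compound (ten doses, 30 to 0.001 µM) pre-incubated with enzyme 10 min, then 1 µM IκBα-derived substrate and 3 µM ATP added. Room temperature. Reactions run 0, 20, 40 or 60 min. Ten-point curves fitted by nonlinear regression.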
# [8] = Effect on NO production in non-stimulated mouse RAW264.7 cells at 10 uM after 24 hrs by Griess reagent based assay; conditions: raw264.7, 24 h
# [9] = target: T2, Inhibitor of nuclear factor kappa-B kinase subunit beta; experiment: Allosteric inhibition of IKKbeta (unknown origin) using 5FAM-GRHDSGLDSMK-NH2 as substrate incubated for 10 mins followed by substrate addition and measured after 20 mins by TR-FRET assay; summary of the method: as §3
# RAW264.7 [10] = experiment: Antiinflammatory activity against mouse RAW264.7 cells assessed as reduction in LPS-induced PGE2 production at 10 uM incubated for 1 hr followed by LPS stimulation and measured after 24 hrs by ELISA (reference value: 33.64 ng/ml); format: functional; conditions: time 25 hrs; summary of the method: as §1
# [11] = Cytotoxicity against non-stimulated mouse RAW264.7 cells upto 10 uM after 24 hrs by MTT assay; conditions: raw264.7, 24 h
# [12] = target: T2, Inhibitor of nuclear factor kappa-B kinase subunit beta; experiment: Allosteric inhibition of IKKbeta (unknown origin) using 5FAM-GRHDSGLDSMK-NH2 as substrate incubated for 10 mins followed by substrate addition and measured after 60 mins by TR-FRET assay; summary of the method: as §3
# RAW264.7 [13] = experiment: Antiinflammatory activity against mouse RAW264.7 cells assessed as reduction in LPS-induced PGE2 production at 0.1 to 1 uM incubated for 1 hr followed by LPS stimulation and measured after 24 hrs by ELISA; format: functional, cell-based; conditions: dose 0.1-1 µM, time 25.0 hrs; summary of the method: as §1
Structure (SMILES),IC50 (RAW264.7 [1]),inhibition [2],Activity (RAW264.7 [3]),inhibition [4],half-life at 1 µM [5],inhibition (RAW264.7 [6]),IC50 [7],Activity [8],IC50 [9],Activity (RAW264.7 [10]),Activity [11],IC50 [12],Activity (RAW264.7 [13])
CN1CCN(CCCOc2ccc(N3C(=O)S/C(=C\c4ccc(Oc5ccc(C#N)cc5)cc4)C3=O)cc2)CC1,9830 nM,-4.47%,Non-Toxic,-0.38%,20 min,inactive,575 nM,Non-Toxic,347 nM,16.53 ng/mL,Non-Toxic,204 nM,–
CN1CCN(CCCCCOc2cccc(N3C(=O)S/C(=C\c4ccc(Oc5ccc([N+](=O)[O-])cc5)cc4)C3=O)c2)CC1,> 10000 nM,-8.33%,Non-Toxic,-3.88%,60 min,–,347 nM,Non-Toxic,245 nM,19.04 ng/mL,Non-Toxic,219 nM,inactive
